High-throughput results deposited in PubChem BioAssay by Sanford-Burnham Center for Chemical Genomics.
UPR XBP1 act: activators of adaptive XBP1 UPR arm, primary screen, cell-based, CHO-XBP1 luciferase reporter, luminescence, uHTS; IRE1-XBP1 UPR activation; percent of tunicamycin response, DMSO as zero; hit rate 0.33% among 330,000; AID 463104, 2010; activation, % at 20 µM;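 active = versus positive control, 20 µM dose yields 30% or more activation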;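 also: 100% = tunicamycin at 10 µg/mL and 0% = DMSO only wells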
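Material: CHO-XBP1 cells stably carrying IRE1-XBP1-driven luciferase reporter | Medium: F12 with 10% serum | Compound dosing: 20 µM single concentration, DMSO 1% | Incubation: Overnight seeding at 37 °C, 6 h compound treatment at 37 °C | Detection: Steady-Glo luminescence read | Read-out basis: % activation of reporter signal versus tunicamycin and DMSO controls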
tim23-1 inh: growth inhibitors of tim23-1 mutant yeast, primary screen, luminescence, uHTS; inhibition, % at 20 µM; S. cerevisiae tim23-1 growth, BacTiter-Glo luminescence, 24 h; hit rate 1.3% among 330,000;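 active = growth inhibition of the mutant yeast at or above 50%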;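 also: temperature-sensitive mutant grown at 25 °C; plate controls were DMSO-treated mutant yeast for no effect and medium wells lacking yeast for full effect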
tim10-1 inh: growth inhibitors of tim10-1 mutant yeast, primary screen, luminescence, uHTS; S. cerevisiae tim10-1 ts strain growth, BacTiter-Glo, 24 h; inhibition, % at 20 µM; hit rate 2.2% among 330,000; AID 463190, 2010;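 active = inhibition of at least 40%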;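 also: mutant grown at 25 °C; 0% = DMSO wells with yeast and 100% = wells holding no yeast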
TIM10 inh: growth inhibitors of isogenic TIM10 control yeast, primary screen, counter-screen for tim10-1 yeast inhibitor project, luminescence, uHTS; inhibition, % at 10 µM; hit rate 1.4% among 330,000; S. cerevisiae TIM10 strain growth, BacTiter-Glo luminescence, 24 h;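 active = inhibition of 40% or more at the single tested concentration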;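 also: wild-type TIM10 isogenic control strain grown at permissive 25 °C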
CHOP UPR activ: activators of apoptotic CHOP UPR arm, primary screen, cell-based, CHO-CHOP luciferase reporter, luminescence, uHTS; AID 449763, 2010; activation, % at 10 µM; UPR activation; percent of tunicamycin response over DMSO baseline; hit rate 0.34% among 330,000;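 active = at 10 µM dose, activation of 40% or more, normalized to positive control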;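 also: 100% = tunicamycin at 10 µg/mL and 0% = DMSO alone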
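assay system = CHO CHOP reporter cells | amount = 500 CHO-CHOP cells per well | buffer or medium = F12 with 10% FBS | incubation = 16-18 h cell attachment, then 6 h compound exposure, 37 °C | detection = luminescence read with Steady-Glo | read-out = percent activation relative to tunicamycin control | controls = tunicamycin high control, DMSO low control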
tim10-1 conf: growth inhibitors of tim10-1 mutant yeast, confirmation, single concentration, luminescence, S. cerevisiae; hit rate 56% among 7,400; inhibition, % at 20 µM; shares compounds with tim10-1 inh; S. cerevisiae tim10-1 ts strain growth, BacTiter-Glo, 24 h;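 active = inhibition of yeast growth at or above a set limit in either of two repeat tests at 20 µM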;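 also: tim10-1 mutant grown at permissive 25 °C to find synthetic lethal compounds; 0% = DMSO yeast wells and 100% = medium wells without yeast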
tim10 confirm: growth inhibitors of wild-type TIM10 yeast, confirmation, counter-screen for tim10-1 synthetic lethality project, single concentration, luminescence, S. cerevisiae; shares compounds with TIM10 inh; S. cerevisiae tim10 strain growth, BacTiter-Glo luminescence, 24 h; inhibition, % at 10 µM; hit rate 63% among 4,600;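 active = inhibition of yeast growth at or above a set limit in either of two replicates at 10 µM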;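 also: this counterscreen used the strain with wild-type TIM10; 0% = yeast with DMSO and 100% = medium wells lacking yeast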
tim23-1 confirm: tim23-1 mutant yeast growth inhibitors, confirmation, luminescence, single concentration. shares compounds with tim23-1 inh. S. cerevisiae tim23-1 growth, BacTiter-Glo luminescence, 24 h. inhibition, % at 20 µM. hit rate 83% among 4,400. AID 463218, 2010;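 active = inhibition above about 39% in either of two replicate wells at 20 µM, limit read from the data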;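 also: temperature-sensitive tim23-1 mutant grown at 25 °C; 0% = DMSO wells with yeast and 100% = medium wells without yeast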
* marks the source's active call; other numbers are inactive results; . = no result given. Only some compounds are listed: those with a hit (about 3.9% of all), similar ones and a draw of the others.

SMILES | UPR XBP1 act | tim23-1 inh | tim10-1 inh | TIM10 inh | CHOP UPR activ | tim10-1 conf | tim10 confirm | tim23-1 confirm
Cc1oc2c(c1C(=O)NCc1cccnc1)C(=O)c1ccccc1C2=O | -7.7 | 82.8* | 83.2* | 94.4* | -5.6 | 82.2* | 94.6* | 71.5*
Cc1ccc(S(=O)(=O)CC(=O)c2cc3cccc(C)c3oc2=O)cc1 | -3.6 | 52.8* | 42.0* | 1.4 | 0.2 | -23.2 | . | 31.9
Cc1ccc(CNC(=O)C2CCCN(c3nc4ccccc4o3)C2)cc1 (centres undefined) | 0.1 | -6.6 | 0.6 | -8.6 | -0.8 | . | . | .
Cc1cc(NC(=O)CSCC(=O)Nc2cccc(S(=O)(=O)N3CCCCCC3)c2)no1 | 0.2 | 13.1 | 7.7 | 2.5 | 3.3 | . | . | .
O=[N+]([O-])c1ccc(/C=C2\CCC(C3=CCCC3)=C2N2CCOCC2)cc1 | 1.4 | 52.7* | 51.9* | 35.9 | 3.3 | 61.0* | . | 52.2*
COC(=O)[C@@]12CCCCN1[C@H](c1ccc(-c3ccc4c(c3)OCO4)c(OC)c1)[C@@H]1C(=O)N(C)C(=O)[C@@H]12 | 0.8 | 37.2 | 10.5 | 13.8 | -1.8 | . | . | .
COc1ccc(Nc2nc(-c3ccccc3)nc3ccccc23)cc1 | -7.1 | 67.5* | 51.7* | 39.0 | 2.0 | 40.0* | . | 63.0*
C=CCC[C@@H](Cc1ccc(F)cc1)C(=O)OC[C@@H](NC(=O)[C@H](CC=C)CC(=O)NCCO)C(C)(C)C | -2.3 | -8.3 | -5.0 | -1.5 | 1.9 | . | . | .
Cc1ccc(Oc2nnc(-c3cccs3)c3ccccc23)cc1C | 2.3 | 41.6 | 45.9* | 46.2* | 1.1 | 20.4 | 13.4 | .
Cc1ccnc2c1ccc1ccccc12 | -3.4 | 18.9 | 11.9 | -6.6 | 1.4 | . | . | .
COc1ccc(/C=C/C(=O)c2cc(F)ccc2OC(=O)c2ccc(OC)c(OC)c2)cc1OC | 0.8 | 52.4* | 50.3* | 53.6* | 1.3 | 45.8* | 28.6 | 55.9*
O=C(OCn1ncc(Br)c(Br)c1=O)c1ccc(F)cc1 | -5.8 | 55.4* | 73.0* | 70.5* | -11.2 | 65.0* | -13.6 | 37.9
COCCN1C2=C(C(=O)CC(C)(C)C2)C(c2ccc(OC)c(OC)c2)C2=C1CC(C)(C)CC2=O | -2.1 | 11.7 | 11.6 | -1.9 | -0.4 | . | . | .
O=C1c2ccccc2C(=O)C2OC12 (centres undefined) | -2.8 | 79.3* | 59.3* | 33.6 | 66.4* | 37.5* | . | 73.7*
NC(=O)C1CCN(c2nc(-c3cccs3)cs2)CC1 | 4.8 | 45.4 | 22.9 | 22.7 | 4.6 | . | . | .
OC(c1ccccc1)(c1ccccc1)c1ncc[nH]1 | -0.5 | -5.7 | -2.4 | -4.7 | -2.0 | . | . | .
CC(=O)c1cccc(NC(=S)N2CCN(c3ccccn3)CC2)c1 | -8.7 | 11.9 | 16.6 | 5.8 | 0.0 | . | . | .
CCCCOC(=O)Cn1c(=O)n(CC(=O)OCCCC)c2ccccc21 | -4.2 | 32.0 | 25.0 | 17.0 | -1.7 | . | . | .
COc1cc(N=Nc2ccc3ccccc3c2)ccc1O | 7.0 | 62.6* | 40.7* | 3.6 | 6.0 | 13.1 | . | 2.3
COc1ccc(NC(=O)N2CCC(C(=O)c3ccc4c(c3)OCCO4)CC2)cc1 | -2.2 | 14.9 | 2.2 | -13.6 | 1.0 | . | . | .
CN1C2CCC1/C(=C\c1ccccc1)C(=O)/C2=C\c1ccccc1 | 2.1 | 53.4* | 46.8* | 45.3* | 19.0 | 36.4* | 22.7 | 54.8*
Cc1ccc(NS(=O)(=O)c2ccc(-c3cnc(C4CC4)o3)cc2)c(C)c1 | 5.5 | 51.5* | 53.1* | 0.5 | 3.2 | 17.1 | . | 37.8
COc1cccc(C(c2c(C)[nH]n(-c3ccccc3)c2=O)c2c(C)[nH]n(-c3ccccc3)c2=O)c1OC | -0.6 | 62.5* | 51.5* | 31.9 | 1.3 | 32.8* | . | 54.6*
Cc1nn2c(NCCOCCO)c3c(nc2c1-c1ccccc1)CCCC3 | -2.4 | 18.7 | 22.8 | 24.8 | 0.4 | . | . | .
CC1CCC(C(=O)NC(C(=O)NCCc2ccc(S(N)(=O)=O)cc2)C(C)C)CC1 (centres undefined) | -0.1 | 1.5 | -14.5 | 5.4 | 0.1 | . | . | .
SMILES | UPR XBP1 act | tim23-1 inh | tim10-1 inh | TIM10 inh | CHOP UPR activ | tim10-1 conf | tim10 confirm | tim23-1 confirm
CC(Nc1nc(-c2ccccc2)nc2ccccc12)c1ccccc1 (centres undefined) | -1.4 | 57.6* | 43.6* | 29.4 | 1.3 | -27.1 | . | 32.7
CC(C)C(C(=O)NCC1CCCO1)N(C(=O)CNS(=O)(=O)c1ccccc1)C1CCCCC1 (centres undefined) | -1.4 | 6.2 | -6.4 | 4.1 | 0.1 | . | . | .
CN(C(=O)/C=C/c1ccc([N+](=O)[O-])s1)c1ccccc1 | -0.5 | 53.0* | 45.4* | 43.2* | 1.5 | 59.1* | 48.7* | 50.0*
Cc1ccc(C(=O)Nc2ccc(NC(=O)c3cccs3)cc2)cc1[N+](=O)[O-] | 0.0 | -17.6 | 7.9 | -11.3 | 1.8 | . | . | .
O=C(CCCc1ccccc1)Nc1ccnn1C1CCN(Cc2ccc(CO)o2)CC1 | -1.2 | 1.6 | 2.4 | 10.1 | 3.0 | . | . | .
Cc1oc2ccc(O)c(CN3CCOCC3)c2c1C(=O)c1ccc(Cl)cc1 | 6.4 | 39.2 | 21.2 | -6.1 | 1.4 | . | . | .
CCCCC1OC23CCCCC2C(C#N)(C#N)C1(C#N)C(=N)O3 (centres undefined) | -2.9 | 7.4 | 1.1 | 9.2 | 17.4 | . | . | .
CN(C)S(=O)(=O)N1CCC(n2nccc2NC(=O)CCCc2ccccc2)CC1 | -3.4 | 17.4 | 21.8 | 1.7 | -0.8 | . | . | .
Cc1ccc2nc(N3CCN(C=O)CC3)nc(-c3ccccc3)c2c1 | 4.2 | 59.9* | 43.1* | 28.7 | -2.2 | 9.8 | . | 42.5*
COc1ccc(-c2cc(C(=O)N3CCN(c4ncccn4)CC3)c3ccccc3n2)cc1OC | -2.0 | 29.2 | 17.2 | 18.7 | 2.3 | . | . | .
CSc1ccc(CNC(=O)Cn2nc(C)c3c(C)n(-c4ccc(C)cc4)nc3c2=O)cc1 | 0.2 | 3.5 | -2.7 | -5.6 | 0.5 | . | . | .
O=[N+]([O-])c1ccccc1S(=O)(=O)Nc1ccc(S(=O)(=O)Nc2nccs2)cc1 | -4.3 | 63.4* | 61.2* | 51.4* | 0.7 | 62.8* | 54.4* | 56.0*
CNC(=O)/C(C#N)=C/c1cccc(Oc2ccccc2)c1 | -1.4 | 91.4* | 86.5* | 78.2* | 5.5 | 90.5* | 78.2* | 79.7*
